13 compounds from ChEMBL document CHEMBL4033676, “Design, synthesis and biological evaluation of 3,4-dihydro-2(1H)-quinoline-O-alkylamine derivatives as new multipotent cholinesterase/monoamine oxidase inhibitors for the treatment of Alzheimer's disease” (Bioorg Med Chem, 2017) can be followed below.

Activity calls are given as the source filed them. The calls are words filed in the database; no cut-off is given here.

One data set in a line: physchem. Particulars: PAMPA. On the technique in general: In PAMPA a lipid-coated filter parts donor from acceptor wells.
Data set [1] has as its target Acetylcholinesterase (Electrophorus electricus) (UniProt O42275). The data set is described as follows: Inhibition of electric eel AChE at 25 uM using acetylthiocholine chloride as substrate after 15 mins by Ellman's method relative to control.
The target of data set [2] is Cholinesterase (Equus caballus) (UniProt P81908). The data set can be described thus: Inhibition of equine serum BuChE at 25 uM using butyrylthiocholine chloride as substrate after 15 mins by Ellman's method relative to control. In general terms: DTNB colorimetry detects thiols as they appear.
Cholinesterase (Equus caballus), sequence (P81908 whole entry): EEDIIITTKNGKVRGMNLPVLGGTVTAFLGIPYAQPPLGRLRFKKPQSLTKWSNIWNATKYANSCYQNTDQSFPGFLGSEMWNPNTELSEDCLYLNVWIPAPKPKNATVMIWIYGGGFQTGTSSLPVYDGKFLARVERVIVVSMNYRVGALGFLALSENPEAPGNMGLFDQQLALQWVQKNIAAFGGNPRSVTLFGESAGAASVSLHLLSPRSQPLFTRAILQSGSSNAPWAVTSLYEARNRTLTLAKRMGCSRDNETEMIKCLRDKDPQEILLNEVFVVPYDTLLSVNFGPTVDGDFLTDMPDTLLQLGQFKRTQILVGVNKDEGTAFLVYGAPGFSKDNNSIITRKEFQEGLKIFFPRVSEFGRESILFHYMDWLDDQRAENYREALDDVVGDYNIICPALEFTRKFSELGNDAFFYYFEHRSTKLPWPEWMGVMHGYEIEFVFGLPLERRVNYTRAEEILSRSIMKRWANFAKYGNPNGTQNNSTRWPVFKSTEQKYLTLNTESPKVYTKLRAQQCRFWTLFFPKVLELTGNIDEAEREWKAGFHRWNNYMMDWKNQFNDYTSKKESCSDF
The species named for data set [3] is Rattus norvegicus. The data set can be described thus: Inhibition of rat serum BuChE at 25 uM using butyrylthiocholine chloride as substrate after 15 mins by Ellman's method relative to control.
For data set [4], the target named is T1, Acetylcholinesterase (Rattus norvegicus) (UniProt P37136).
T1 sequence (whole entry): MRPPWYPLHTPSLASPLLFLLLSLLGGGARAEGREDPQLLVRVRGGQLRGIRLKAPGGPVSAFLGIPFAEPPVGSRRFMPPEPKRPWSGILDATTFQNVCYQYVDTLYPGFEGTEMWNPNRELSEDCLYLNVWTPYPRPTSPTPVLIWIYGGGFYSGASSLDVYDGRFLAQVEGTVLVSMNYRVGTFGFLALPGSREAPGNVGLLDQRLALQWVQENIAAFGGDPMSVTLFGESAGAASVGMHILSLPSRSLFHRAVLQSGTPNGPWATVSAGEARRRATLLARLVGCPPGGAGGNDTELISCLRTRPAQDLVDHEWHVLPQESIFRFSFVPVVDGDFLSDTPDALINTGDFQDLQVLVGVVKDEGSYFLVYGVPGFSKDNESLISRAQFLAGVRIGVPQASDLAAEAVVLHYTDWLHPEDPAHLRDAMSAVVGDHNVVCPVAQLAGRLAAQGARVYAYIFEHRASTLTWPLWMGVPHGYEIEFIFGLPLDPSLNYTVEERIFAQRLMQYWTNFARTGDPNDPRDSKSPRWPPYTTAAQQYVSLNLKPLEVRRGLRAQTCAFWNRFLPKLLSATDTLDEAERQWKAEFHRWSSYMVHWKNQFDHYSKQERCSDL
Particulars: at 25 µM.

Data set [5] is filed under the species Rattus norvegicus. The data set can be described thus: Selectivity index, ratio of IC50 for rat serum BuChE to IC50 for 5% rat cortex homogenate AChE.
In data set [6] the target is Acetylcholinesterase (Electrophorus electricus, UniProt O42275). The data set is described as follows: Inhibition of electric eel AChE using acetylthiocholine chloride as substrate after 15 mins by Ellman's method.
Acetylcholinesterase (Electrophorus electricus, UniProt O42275), sequence (O42275 whole entry): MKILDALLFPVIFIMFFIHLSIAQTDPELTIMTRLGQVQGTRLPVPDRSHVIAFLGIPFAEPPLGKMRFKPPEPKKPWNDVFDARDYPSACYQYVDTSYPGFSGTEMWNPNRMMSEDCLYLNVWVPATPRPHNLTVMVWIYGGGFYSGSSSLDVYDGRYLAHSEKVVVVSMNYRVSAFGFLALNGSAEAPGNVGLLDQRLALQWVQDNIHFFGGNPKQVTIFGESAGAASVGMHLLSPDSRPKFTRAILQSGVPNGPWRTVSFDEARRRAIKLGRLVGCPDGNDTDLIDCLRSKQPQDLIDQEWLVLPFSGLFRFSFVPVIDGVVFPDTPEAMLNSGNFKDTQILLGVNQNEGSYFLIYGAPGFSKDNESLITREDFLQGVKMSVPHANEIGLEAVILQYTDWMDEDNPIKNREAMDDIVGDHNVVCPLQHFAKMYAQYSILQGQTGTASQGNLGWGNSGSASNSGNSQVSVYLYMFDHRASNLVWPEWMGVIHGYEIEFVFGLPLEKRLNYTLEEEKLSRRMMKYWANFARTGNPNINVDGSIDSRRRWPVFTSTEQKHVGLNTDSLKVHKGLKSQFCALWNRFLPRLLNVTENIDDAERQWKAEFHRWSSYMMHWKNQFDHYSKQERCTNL
The next data set has as its target Cholinesterase (Equus caballus, UniProt P81908). The data set is described as follows: Inhibition of equine serum BuChE using butyrylthiocholine chloride as substrate after 15 mins by Ellman's method. An outline of the steps: (§1)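 Ellman assay. Equine serum or rat serum BuChE pre-incubated with test compound at various concentrations (DMSO <1%) in 0.1 M phosphate buffer pH 8.0 for 15 min at 37°C. DTNB (0.2%) added, absorbance read at 412 nm. Inhibition % = (1−Ai/Ac)×100. IC50 is the mean of three independent experiments, each run in triplicate.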

In data set [7] the target is T2, Acetylcholinesterase (Rattus norvegicus, UniProt P37136).
T2 sequence (P37136 whole entry): T1 sequence (whole entry)

Data set [8] is described as follows: Inhibition of rat serum BuChE using butyrylthiocholine chloride as substrate after 15 mins by Ellman's method. In short, it runs like this:
as §1

Data set [9] is described as follows: Selectivity index, ratio of IC50 for equine serum BuChE to IC50 for electric eel AChE.
Data set [10] concerns the target Acetylcholinesterase (Electrophorus electricus) (UniProt O42275). The data set is described as follows: Mixed type inhibition of electric eel AChE using acetylthiocholine iodide as substrate up to 1 uM preincubated for 15 mins followed by substrate addition by Lineweaver-Burk plot analysis. An outline of the steps: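 Purified Electrophorus electricus AChE (0.5 units/mL) in 0.1 M phosphate buffer pH 8.0 with 0.2% DTNB. Three inhibitor concentrations pre-incubated with enzyme for 15 min at 37°C, then acetylthiocholine iodide added at varying concentrations. Hydrolysis followed at 412 nm; no-inhibitor controls run in parallel. Weighted least-squares double-reciprocal analysis; Ki taken from the x-intercept of a secondary slope replot.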

Data set [11] has as its target T3, Amine oxidase [flavin-containing] A (Homo sapiens, UniProt P21397).
T3 sequence (P21397 whole entry): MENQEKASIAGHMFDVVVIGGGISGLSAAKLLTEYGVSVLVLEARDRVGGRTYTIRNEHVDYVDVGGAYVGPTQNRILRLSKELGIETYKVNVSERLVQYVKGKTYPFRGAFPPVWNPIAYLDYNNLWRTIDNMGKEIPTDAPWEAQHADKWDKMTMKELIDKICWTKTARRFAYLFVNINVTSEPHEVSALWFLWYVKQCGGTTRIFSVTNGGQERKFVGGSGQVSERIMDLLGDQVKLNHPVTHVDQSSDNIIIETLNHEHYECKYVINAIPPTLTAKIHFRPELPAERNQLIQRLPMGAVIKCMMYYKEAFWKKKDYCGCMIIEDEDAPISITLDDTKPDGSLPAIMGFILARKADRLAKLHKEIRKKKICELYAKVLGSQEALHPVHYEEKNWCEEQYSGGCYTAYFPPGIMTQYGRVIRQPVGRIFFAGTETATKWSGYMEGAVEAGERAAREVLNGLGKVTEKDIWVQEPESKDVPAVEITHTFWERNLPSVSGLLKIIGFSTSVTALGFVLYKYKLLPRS
The data set can be described thus: Inhibition of recombinant human MAO-A expressed in baculovirus infected BTI insect cells using kynuramine as substrate after 30 mins by fluorescence assay.

Data set [12] has as its target T4, Amine oxidase [flavin-containing] B (Homo sapiens, UniProt P27338).
T4 sequence (P27338 whole entry): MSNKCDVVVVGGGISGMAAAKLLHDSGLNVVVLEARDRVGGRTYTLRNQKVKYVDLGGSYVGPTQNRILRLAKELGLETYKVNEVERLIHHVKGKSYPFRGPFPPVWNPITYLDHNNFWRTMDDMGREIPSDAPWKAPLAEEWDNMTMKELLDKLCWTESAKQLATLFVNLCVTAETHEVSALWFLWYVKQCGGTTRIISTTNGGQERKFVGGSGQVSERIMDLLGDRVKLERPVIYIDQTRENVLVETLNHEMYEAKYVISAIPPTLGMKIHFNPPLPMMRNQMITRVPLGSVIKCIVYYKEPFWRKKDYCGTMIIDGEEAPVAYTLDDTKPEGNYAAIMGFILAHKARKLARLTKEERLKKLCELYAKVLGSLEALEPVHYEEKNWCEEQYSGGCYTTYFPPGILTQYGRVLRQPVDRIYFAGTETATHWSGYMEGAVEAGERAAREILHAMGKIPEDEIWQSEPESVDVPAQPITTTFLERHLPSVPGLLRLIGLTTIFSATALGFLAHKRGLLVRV
The data set is described as follows: biochemical. The class given is cell-based.

For a further data set, the species on record is Homo sapiens. The data set is described as follows: Selectivity index, ratio of IC50 for recombinant human MAO-B to IC50 for recombinant human MAO-A.
Data set [13] concerns PC-12. The data set can be described thus: Cytotoxicity against rat PC12 cells assessed as decrease in cell viability up to 10 uM after 24 hrs by MTT assay. It counts as cell-based. Particulars: pc-12, 24 h. Background: Formazan colour is commonly taken as a measure of viable cells.
Data set [14] concerns PC-12. The data set can be described thus: Cytotoxicity against rat PC12 cells assessed as decrease in cell viability at 100 uM after 24 hrs by MTT assay. The class given is cell-based. As to conditions: pc-12, 24 h.

Cholinesterase, sequence (P81908 whole entry): as the sequence (P81908 whole entry) above
Acetylcholinesterase (Electrophorus electricus), sequence (O42275 24-633 limits assumed): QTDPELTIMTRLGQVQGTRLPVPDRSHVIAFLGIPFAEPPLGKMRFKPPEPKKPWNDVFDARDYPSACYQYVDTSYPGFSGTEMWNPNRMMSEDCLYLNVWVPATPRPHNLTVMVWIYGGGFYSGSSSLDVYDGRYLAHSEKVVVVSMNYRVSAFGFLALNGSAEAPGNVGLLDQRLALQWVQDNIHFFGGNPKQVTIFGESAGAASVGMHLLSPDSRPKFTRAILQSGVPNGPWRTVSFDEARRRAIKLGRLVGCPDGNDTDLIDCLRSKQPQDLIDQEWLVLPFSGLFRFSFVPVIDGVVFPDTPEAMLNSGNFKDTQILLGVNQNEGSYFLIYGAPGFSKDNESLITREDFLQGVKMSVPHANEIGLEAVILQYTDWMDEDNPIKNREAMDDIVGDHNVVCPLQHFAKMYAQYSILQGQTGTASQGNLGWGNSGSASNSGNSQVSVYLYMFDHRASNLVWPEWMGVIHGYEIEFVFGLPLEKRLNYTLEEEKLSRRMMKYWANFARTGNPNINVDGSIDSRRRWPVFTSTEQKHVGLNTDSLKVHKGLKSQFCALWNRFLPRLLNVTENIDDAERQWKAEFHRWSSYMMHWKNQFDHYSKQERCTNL

For orientation: Papp means the rate of passage across a membrane or cell layer, normalised by area and donor concentration. `CCn1cc(C(=O)O)c(=O)c2cc(F)c(N3CCNCC3)cc21` [NORFLOXACIN]: the Papp at 18 h, 100 ug/ml in the data set “physchem” was 0.1 to 0.42 ×10⁻⁶ cm/s.

`CCn1cc(C(=O)O)c(=O)c2cc(F)c(N3CCNCC3)nc21` [ENOXACIN] registered a Papp at 18 h, 100 ug/ml in the data set “physchem” of 0.47 to 0.9 ×10⁻⁶ cm/s.

One may read the inhibition as the change of the read-out against control, counted positive when it falls. With `O=C1CCc2ccc(O)cc2N1`, the inhibition (in data set [1]; in data set [2]; in the data set listed under Rattus norvegicus [3]; in [4]) was below 5% each time.

In “physchem”, `Cn1c(=O)c2[nH]cnc2n(C)c1=O.O` [THEOPHYLLINE] registered a Papp at 18 h, 100 ug/ml of 0.1 to 0.12 ×10⁻⁶ cm/s.

`CN1C(C(=O)Nc2ccccn2)=C(O)c2ccccc2S1(=O)=O` [PIROXICAM]: the Papp at 18 h, 100 ug/ml in the data set “physchem” lay within 0.72 to 2.5 ×10⁻⁶ cm/s.

`Clc1cccc(Cl)c1N=C1NCCN1` [CLONIDINE] had a Papp at 18 h, 100 ug/ml in “physchem” of 5.1 to 5.3 ×10⁻⁶ cm/s.

With `Cn1c(=O)c2c(ncn2C)n(C)c1=O` [CAFFEINE], the Papp at 18 h, 100 ug/ml in the data set “physchem” lay within 1.28 to 1.3 ×10⁻⁶ cm/s.

As usually defined, the IC50 is the concentration needed to halve the response being measured. As to `O=C1CCc2ccc(OCCCCCCN3CCC(Cc4ccccc4)CC3)cc2N1`, the figures for the Ratio IC50 (in the data set listed under Rattus norvegicus [5]; in [9]; in the data set listed under Homo sapiens) were 1.9, 4.1 and 4.7, respectively. Besides, the 50% inhibitory concentration (IC50) against Acetylcholinesterase [6] was 0.56 µM; against Cholinesterase it was 2.3 µM; against Acetylcholinesterase [7], 1.9 µM; in data set [8], 3.6 µM; in data set [11], 0.3 µM; in data set [12] it was 1.4 µM. Moreover, the inhibition result in data set [10] is “Active”. The values for the Activity result in the data set on PC-12 [13] and in the data set with PC-12 [14] were “Non-Toxic” and 87.3%, respectively. Besides, the Papp at 18 h, 100 ug/ml in the data set “physchem” is 25.6 ×10⁻⁶ cm/s.

As for `CCN(CC)CCCOc1ccc2c(c1)NC(=O)CC2`, the Ratio IC50 amounted to 1.1 in the data set listed under Rattus norvegicus [5], 2.7 in data set [9] and 2.2 in the data set listed under Homo sapiens. Moreover, the IC50 turned out to be 11.2 µM on Acetylcholinesterase [6]; 29.7 µM on Cholinesterase; 19.2 µM against Acetylcholinesterase [7]; 20.5 µM in [8]; 8.4 µM in [11]; 18.6 µM in data set [12].

Turning to `CCN(CC)CCCCOc1ccc2c(c1)NC(=O)CC2`, the Ratio IC50 in the data set filed under Rattus norvegicus [5] came to 0.7; in data set [9] it was 1.5; in the data set listed under Homo sapiens it was 0.5. Also, the IC50 was 5.1 µM against Acetylcholinesterase [6]; 7.7 µM against Cholinesterase; 14.5 µM at Acetylcholinesterase [7]; 9.5 µM in [8]; 7.7 µM in data set [11]; 4 µM in [12].

On to `CCN(CC)CCCCCCOc1ccc2c(c1)NC(=O)CC2`, for which the Ratio IC50 came to 0.6 in the data set listed under Rattus norvegicus [5], 2.2 in data set [9] and 1.6 in the data set filed under Homo sapiens. Moreover, the IC50 at Acetylcholinesterase [6] was found to be 13.3 µM; at Cholinesterase it was 29.5 µM; on Acetylcholinesterase [7] it was 41.9 µM; in data set [8] it was 24.3 µM; in data set [11] it was 5.4 µM; in data set [12], 8.6 µM.

Take `CC(C)N1CCN(CCCOc2ccc3c(c2)NC(=O)CC3)CC1`: the Ratio IC50 came to 0.7 in the data set filed under Rattus norvegicus [5], 3.3 in [9] and 2.8 in the data set filed under Homo sapiens. In addition, the IC50 was determined as 6.2 µM against Acetylcholinesterase [6]; 20 µM on Cholinesterase; 14 µM against Acetylcholinesterase [7]; 10.2 µM in [8]; 9.4 µM in data set [11]; 26.1 µM in [12].

For the compound `O=C1CCc2ccc(OCCCN3CCCCC3)cc2N1`, the Ratio IC50 in the data set filed under Rattus norvegicus [5] came out at 1.4; in data set [9], 3.2; in the data set listed under Homo sapiens, 0.5. Also, the IC50 was found to be 12.2 µM against Acetylcholinesterase [6]; 39 µM against Cholinesterase; 16.5 µM at Acetylcholinesterase [7]; 22.9 µM in data set [8]; 13.1 µM in data set [11]; 6.2 µM in [12].
